Laboratory results as given in ChEMBL document CHEMBL3739259, “Defining Key Structural Determinants for the Pro-osteogenic Activity of Flavonoids” (J Nat Prod, 2015).
Calls of active or inactive are those of the source. The calls are words filed in the database; no cut-off is given here.

Key:
MSC [1] = test: (§1) Induction of osteogenic differentiation in human MSC assessed as increase in ALP activity at 1 uM using p-NPP as substrate after 9 days by colorimetric method relative to control; type: functional
How it was run: (§2)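 ALP read on day 9 in passage-3 bone-marrow hMSCs cultured at high density in Os.D medium. Compound (1, 5 or 10 μM, 0.1% v/v DMSO final) was re-applied on days 0, 3 and 6. Colorimetric p-nitrophenyl phosphate method, normalised to time and cell number (pNP/min/20,000 cells). Expressed as % of untreated control; three independent triplicate experiments; one-way ANOVA versus vehicle.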

MSC [2] = test: (§3) Induction of osteogenic differentiation in human MSC assessed as increase in ALP activity at 5 uM using p-NPP as substrate after 9 days by colorimetric method relative to control; type: functional; how it was run: as §2
[3] = Cytotoxicity against human MSC assessed as decrease in cell number at 1 to 10 uM after 9 days by methylene blue staining based microscopy relative to control; details: 216 h
How it was run: (§4)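 Passage-3 bone-marrow hMSCs, high density in Os.D medium, dosed with 1, 5 or 10 μM compound (0.1% v/v DMSO final) on days 0, 3 and 6 with medium changes. Cell number measured on day 9 by methylene blue proliferation assay. Expressed as % of untreated control; three independent triplicate experiments, mean ± SEM, one-way ANOVA versus vehicle.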

[4] = Cytotoxicity against human MSC assessed as cell viability at 1 uM measured on day 1 by alamar blue assay (reference value: 97 to 101%); details: MSC cells, read-out: Activity
[5] = Cytotoxicity against human MSC assessed as cell viability at 5 uM measured on day 1 by alamar blue assay (reference value: 97 to 101%); details: MSC cells, read-out: Activity
[6] = Cytotoxicity against human MSC assessed as cell viability at 10 uM measured on day 1 by alamar blue assay (reference value: 97 to 101%); details: MSC cells, read-out: Activity
[7] = Cytotoxicity against human MSC assessed as cell viability at 1 uM treated for 3 days measured on day 4 by alamar blue assay (reference value: 97 to 100%); details: MSC cells, read-out: Activity
[8] = Cytotoxicity against human MSC assessed as cell viability at 5 uM treated for 3 days measured on day 4 by alamar blue assay (reference value: 97 to 100%); details: MSC cells, read-out: Activity
[9] = Cytotoxicity against human MSC assessed as cell viability at 10 uM treated for 3 days measured on day 4 by alamar blue assay (reference value: 97 to 100%); details: MSC cells, read-out: Activity
[10] = Cytotoxicity against human MSC assessed as cell viability at 1 uM treated for 6 days measured on day 7 by alamar blue assay (reference value: 96 to 101%); details: MSC cells, read-out: Activity
[11] = Cytotoxicity against human MSC assessed as cell viability at 5 uM treated for 6 days measured on day 7 by alamar blue assay (reference value: 96 to 101%); details: MSC cells, read-out: Activity
[12] = Cytotoxicity against human MSC assessed as cell viability at 10 uM treated for 6 days measured on day 7 by alamar blue assay (reference value: 96 to 101%); details: MSC cells, read-out: Activity
[13] = Decrease in ALP activity in human MSC using p-NPP as substrate at 5 uM after 9 days by colorimetric method relative to control; type: functional; set-up: Activity: scale not given: the % may be the effect or the level left; how it was run: as §2
[14] = Decrease in ALP activity in human MSC using p-NPP as substrate at 10 uM after 9 days by colorimetric method relative to control; type: functional; set-up: Activity: scale not given: the % may be the effect or the level left
How it was run: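 Passage-3 bone-marrow hMSCs from healthy donors, cultured at high density in osteogenic (Os.D) medium; compound given at days 0, 3 and 6 with media change every 3 days, final 0.1% (v/v) DMSO; vehicle, 50 nM calcitriol and untreated controls. Day-9 ALP by para-nitrophenyl phosphate colorimetry, normalised to time and cell number (methylene blue); % of untreated control, 3 independent triplicate experiments ± SEM.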

[15] = Induction of osteogenic differentiation in human MSC assessed as increase in ALP activity at 10 uM using p-NPP as substrate after 9 days by colorimetric method relative to control; type: functional; how it was run: as §2
[16] = Cytotoxicity against human MSC assessed as […] in cell number at 1 to 10 uM after 9 days by methylene blue staining based microscopy relative to control; details: 216 h; how it was run: as §4
[17] = as §1; type: functional; how it was run: as §2
[18] = as §3; type: functional; how it was run: as §2
MSC [19] = test: Induction of osteogenic differentiation in human MSC assessed as increase in ALP activity using p-NPP as substrate after 9 days by colorimetric method; type: functional; how it was run: as §2
[20] = Cytotoxicity against human MSC assessed as cell viability at 1 uM measured on day 1 by alamar blue assay (reference value: […] +/- 1%); details: MSC cells, read-out: Activity
[21] = Cytotoxicity against human MSC assessed as cell viability at 5 uM after 24 hrs measured on day 1 by alamar blue assay (reference value: […] +/- 1%); details: MSC cells, read-out: Activity
[22] = Cytotoxicity against human MSC assessed as cell viability at 10 uM after 24 hrs measured on day 1 by alamar blue assay (reference value: […] +/- 1%); details: MSC cells, read-out: Activity
[23] = Cytotoxicity against human MSC assessed as cell viability at 1 uM treated for 3 days measured on day 4 by alamar blue assay (reference value: 100 +/- 1%); details: MSC cells, read-out: Activity
[24] = Cytotoxicity against human MSC assessed as cell viability at 5 uM treated for 3 days measured on day 4 by alamar blue assay (reference value: 100 +/- 1%); details: MSC cells, read-out: Activity
[25] = Cytotoxicity against human MSC assessed as cell viability at 10 uM treated for 3 days measured on day 4 by alamar blue assay (reference value: 100 +/- 1%); details: MSC cells, read-out: Activity
[26] = Cytotoxicity against human MSC assessed as cell viability at 1 uM treated for 6 days measured on day 7 by alamar blue assay (reference value: 98%); details: MSC cells, read-out: Activity
[27] = Cytotoxicity against human MSC assessed as cell viability at 5 uM treated for 6 days measured on day 7 by alamar blue assay (reference value: 98%); details: MSC cells, read-out: Activity
[28] = Cytotoxicity against human MSC assessed as cell viability at 10 uM treated for 6 days measured on day 7 by alamar blue assay (reference value: 98%); details: MSC cells, read-out: Activity
[29] = Cytotoxicity against human MSC assessed as decrease in cell number at 10 uM after 9 days by methylene blue staining based microscopy relative to control; details: 216 h; how it was run: as §4
[30] = Induction of matrix mineralization in human MSC assessed as increase in calcium deposition across cell monolayer at 10 uM after 20 days by Alizarin red S staining based microscopy relative to control; type: functional
[31] = Cytotoxicity against human MSC assessed as decrease in cell number at 5 uM after 9 days by methylene blue staining based microscopy relative to control; details: 216 h; how it was run: as §4

Row | Compound | Activity (MSC [1]) | viability at 1 day, 1 µM [4] | viability at 1 day, 5 µM [5] | viability at 1 day, 10 µM [6] | viability at 72 h, 1 µM [7] | viability at 72 h, 5 µM [8] | viability at 72 h, 10 µM [9] | viability at 144 h, 1 µM [10] | viability at 144 h, 5 µM [11] | viability at 144 h, 10 µM [12] | Activity [18] | Activity [15] | viability at 1 day, 1 µM [20] | viability at 24 h, 5 µM [21] | viability at 24 h, 10 µM [22] | viability at 72 h, 1 µM [23] | viability at 72 h, 5 µM [24] | viability at 72 h, 10 µM [25] | viability at 144 h, 1 µM [26] | viability at 144 h, 5 µM [27] | other results
1 | O=C(O[C@@H]1Cc2c(O)cc(O)cc2O[C@@H]1c1cc(O)c(O)c(O)c1)c1cc(O)c(O)c(O)c1 [EPIGALOCATECHIN GALLATE] | inactive | 101% | 98% | 90% | 93% | 91% | 89% | 101% | 101% | 102% |  |  |  |  |  |  |  |  |  |  | Activity (MSC [2]): inactive; fold change (FC) [3]: 0.43; Activity [13]: 84%; fold change (FC) [14]: 0.75
2 | COc1ccc([C@@H]2CC(=O)c3c(O)cc(O)cc3O2)cc1O [HESPERETIN] | inactive | 102% | 95% | 96% | 98% | 102% | 103% | 97% | 99% | 98% |  |  |  |  |  |  |  |  |  |  | Activity (MSC [2]): inactive; fold change (FC) [15]: 1.72; Activity [16]: Toxic
3 | COc1ccc(-c2oc3cc(O)cc(O)c3c(=O)c2O)cc1 [KAEMPFERIDE] |  |  |  |  |  |  |  |  |  |  | 237% | 281% | 112% | 112% | 111% | 95% | 95% | 95% | 97% | 98% | Activity [17]: 143%; Activity (MSC [19]): Dose-dependent effect; viability at 144 h, 10 µM [28]: 99%; Activity [29]: Non-toxic; fold change (FC) [30]: 3.17
4 | O=c1c(O)c(-c2ccc(O)cc2)oc2cc(O)cc(O)c12 [KAEMPFEROL] | inactive | 96% | 104% | 104% | 97% | 98% | 98% | 100% | 100% | 97% | 237% | 268% |  |  |  |  |  |  |  |  | fold change (FC) [18]: 1.52; fold change (FC) [15]: 1.32; Activity (MSC [19]): Dose-dependent effect; Activity [16]: Toxic
5 | O=c1c(O)c(-c2cc(O)c(O)c(O)c2)oc2cc(O)cc(O)c12 [MYRICETIN] | inactive | 100% | 94% | 101% | 97% | 97% | 101% | 97% | 98% | 98% |  |  |  |  |  |  |  |  |  |  | Activity [3]: Toxic; fold change (FC) [13]: 0.74; fold change (FC) [14]: 0.62
6 | O=C1C[C@@H](c2ccccc2)Oc2cc(O)cc(O)c21 [PINOCEMBRIN] | inactive |  |  |  |  |  |  |  |  |  | 107% | 121% | 109% | 110% | 111% | 94% | 95% | 96% | 96% | 97% | Activity [3]: Non-toxic; viability at 144 h, 10 µM [28]: 98%
7 | O=c1cc(-c2cc(O)c(O)c(O)c2)oc2cc(O)cc(O)c12 [TRICETIN] | inactive |  |  |  |  |  |  |  |  |  |  |  | 108% | 106% | 104% | 99% | 95% | 95% | 97% | 94% | Activity [13]: 99%; Activity [14]: 79%; viability at 144 h, 10 µM [28]: 94%; fold change (FC) [29]: 0.47; fold change (FC) [31]: 0.68
